Laboratory results as given in paper PMC10441566 (Acta biomaterialia, 2022).

How the values were obtained:
[1] = Microscale thermophoresis; type: binding; conditions: MST; for Hill coefficient / cooperativity factor (n) of binding with CS: Hill fit, n > 1 positive, n < 1 negative cooperativity
Procedure, shortened: (§1)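 Peptide labeled with 5-FAM at the N-terminus was spun at 14,000 g for 10 min, then used at 200 nM. MST was run at 50% excitation and 40% MST power, room temperature, with 20 s traces. A Hill fit of ΔF_Norm gave Kd and n. n=3 independent runs, mean ± SD.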

[2] = Microscale thermophoresis; type: binding; conditions: MST, HA titrated up to 2 μM (physiological SF concentration)
γ-Globulin = assay: Microscale thermophoresis; type: binding, bovine; conditions: MST; for Hill coefficient / cooperativity factor (n) of binding with γ-Globulin: Hill fit
Procedure, shortened: as §1

[3] = Equilibrium intra-cartilage uptake of CPCs in bovine cartilage explants; conditions: 30 μM CPC, 24 h, 37°C; for Intra-cartilage uptake in presence of HA (comparison between CPCs): 3 mg/ml HA; for Intra-cartilage uptake in presence of BSA (comparison between CPCs) / Intra-cartilage equilibrium uptake ratio (RU): 12 mg/ml BSA; for Intra-cartilage equilibrium uptake ratio (RU): Healthy (simulated) SF: 3 mg/ml HA, 0.1 mg/ml DLPC in PBS pH 7.4, bath fluorescence, mean, n >= 6; for Reduction of intra-cartilage uptake in Healthy SF relative to PBS: Healthy SF vs PBS
[4] = type: in vivo; conditions: quadriceps and patellar tendon, fat pad; rat, 24 h after IA injection, Cy5 label
Procedure, shortened: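 Healthy male Wistar rats (8–10 weeks, 350–400 g) received 50 μl of 300 μM Cy5-labeled test peptide intra-articularly through the patellar tendon, with saline controls. Legs were flexed to spread the dose, and rats were killed at 24 h. Harvested knee tissues were imaged by confocal microscopy at 10X, with Z-stacks reconstructed to X-Z sections for penetration depth. N=6 joints per treatment.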

[5] = solute concentration inside cartilage relative to surrounding bath; cited from earlier work
[6] = over 7-days desorption period; cited from earlier work

(AK)7AFAFAF [CPC +F]
Binding with CS-GAG compared with CPC +N [1]: stronger binding | Hill coefficient / cooperativity factor (n) of binding with CS [1]: 1.6

(AK)7ANANAN [CPC +N]
Hill coefficient / cooperativity factor (n) of binding with CS [1]: 0.8

RRRR(AARRR)3 R [CPC +14A]
Binding with HA as ligand [2]: completely unbound | Kd with γ-Globulin, fold lower than that of CPC +14N (γ-Globulin): 1.8 x | Hill coefficient / cooperativity factor (n) of binding with γ-Globulin (γ-Globulin): 0.67 | Intra-cartilage uptake in presence of HA (comparison between CPCs) [3]: no significant difference | Intra-cartilage uptake in presence of BSA (comparison between CPCs) [3]: no significant difference | Intra-cartilage equilibrium uptake ratio (RU) ([3]; 12 mg/ml γ-Globulin): 80 | Reduction of intra-cartilage uptake in Healthy SF relative to PBS [3]: 4.5 x | Confocal fluorescence signal in less GAG-rich tissues [4]: weak fluorescence signal | Intra-cartilage uptake [5]: 350 | Retained within cartilage [6]: > 95%

RRRR(NNRRR)3 R [CPC +14N]
Binding with HA as ligand [2]: completely unbound | Hill coefficient / cooperativity factor (n) of binding with γ-Globulin (γ-Globulin): 0.67 | Hill coefficient / cooperativity factor (n) of binding with CS [1]: 1.6 | Intra-cartilage uptake in presence of phospholipids (DLPC), comparison ([3]; 0.1 mg/ml DLPC): higher uptake than CPC +14A | Intra-cartilage uptake in presence of HA (comparison between CPCs) [3]: no significant difference | Intra-cartilage uptake in presence of BSA (comparison between CPCs) [3]: no significant difference | Intra-cartilage uptake relative to CPC +14A (fold higher) ([3]; 12 mg/ml γ-Globulin): 2.8 x | Intra-cartilage equilibrium uptake ratio (RU) ([3]; 12 mg/ml γ-Globulin): 120 | Reduction of intra-cartilage uptake in Healthy SF relative to PBS [3]: 2.7 x | Intra-cartilage uptake relative to CPC +14A (fold higher) ([3]; Healthy SF): 1.5 x | Intra-cartilage uptake relative to CPC +14A (fold higher) ([3]; OA SF): 2 x | Confocal fluorescence signal in less GAG-rich tissues [4]: weak fluorescence signal
